For orientation: inhibition means the drop in the measured response relative to a control, in per cent. In general, IC50 refers to the concentration needed to halve the response being measured.

For one data set, the target named is CYP3A4 (Homo sapiens, UniProt P08684). Kind of data set: Inhibition of CYP3A4 at 10 uM using testosterone as substrate. Type of data set: ADME. The following applies: probe testosterone. In short, it runs like this:
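CYP3A4 inhibition measured as percent inhibition at 10 μM test compound, testosterone as substrate.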

The subject of another data set is HUVEC. Kind of data set: Antiangiogenic activity in HUVEC assessed as inhibition of VEGF-induced proliferation after 3 days by WST-8 assay. Type of data set: functional, cell-based. The following applies: Homo sapiens, 72 h. The procedure, abridged:
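HUVEC seeded and incubated 1 day, then VEGF plus test compound added; cell number counted after 3 further days of incubation. Growth rate calculated relative to control; IC50 is concentration giving half inhibition of VEGF-induced proliferation, in nM.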
Background: Formazan colour is commonly taken as a measure of viable cells.

The test system of another data set is B16. Put plainly: Antitumor activity against mouse B16 cells xenografted in C57BL/6N mouse assessed as tumor growth at 100 mg/kg, po qd for 10 days relative to control. The following applies: B16, 240 h. The class given is functional. The procedure, abridged:
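B16 cell suspension injected subcutaneously under anesthesia into female C57BL/6 mice, six weeks old. Compound suspension given orally once daily; ten days after cell injection, tumors excised and weighed, anti-cancer effect calculated relative to control.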

Data set [1] relates to Rattus norvegicus. Put plainly: Antiinflammatory activity in Lewis rat adjuvant arthritis model assessed as inhibition of paw edema at 10 mg/kg, po qd for 20 days relative to control. Type of data set: functional. The following applies: 480 h.
Data set [2] deals with Rattus norvegicus. Kind of data set: Antiangiogenic activity in Brown Norway rat assessed as inhibition of laser-induced neovascularization incidence rate at 3 mg/kg, po qd for 7 days relative to control. The class given is functional. The following applies: 168 h. The procedure, abridged: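 Male Brown Norway rats, eight weeks old, under anesthesia and mydriasis; krypton laser photocoagulation of Bruch's membrane. Compound suspension given orally once daily. Seven days after photocoagulation, fluorescein injected via tail vein, fundus photographed, fluorescence leaks counted; neovascularization incidence rate compared with control.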

The species entered for data set [3] is Rattus norvegicus. Kind of data set: animal or person. Particulars: Brown Norway, po, 168 h, read-out: INH.

Sequence of CYP3A4 (P08684 whole entry): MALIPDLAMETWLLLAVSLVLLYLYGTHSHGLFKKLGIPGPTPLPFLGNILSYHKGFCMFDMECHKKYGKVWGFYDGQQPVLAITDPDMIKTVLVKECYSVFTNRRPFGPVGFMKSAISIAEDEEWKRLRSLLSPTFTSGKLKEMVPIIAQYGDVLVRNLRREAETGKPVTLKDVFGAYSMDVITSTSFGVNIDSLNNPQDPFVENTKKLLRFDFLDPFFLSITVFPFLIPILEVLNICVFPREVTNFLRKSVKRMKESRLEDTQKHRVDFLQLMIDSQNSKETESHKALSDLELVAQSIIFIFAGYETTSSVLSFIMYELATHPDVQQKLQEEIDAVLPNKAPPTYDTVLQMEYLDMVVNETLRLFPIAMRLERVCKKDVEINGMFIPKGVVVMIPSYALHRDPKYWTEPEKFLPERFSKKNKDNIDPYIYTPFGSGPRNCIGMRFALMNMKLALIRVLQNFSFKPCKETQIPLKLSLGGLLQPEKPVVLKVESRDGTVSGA

`Cc1cc(C)cc(NC(=O)c2cccnc2SCc2ccncc2)c1` displayed an inhibition at 10 µM against CYP3A4 of 96%. Turning to `Cc1cc(C)cc(NC(=O)c2cccnc2SCc2ccnc(NC(=O)CN(C)C)c2)c1`, the concentration for half-maximal inhibition (IC50) with HUVEC was 22 nM. As for `Cc1cc(C)cc(NC(=O)c2cccnc2SCc2cc[n+]([O-])cc2)c1`, the IC50 in the data set with HUVEC is 24 nM. Moreover, the inhibition in vivo at 100 mg/kg with B16 was 76%. This molecule also returned an inhibition at 10 µM against CYP3A4 of 16%.

Turning to `Cc1cc(C)cc(NC(=O)c2cccnc2SCc2cc[n+](C)cc2)c1`, in the data set with HUVEC, the IC50 was over 2000 nM. Take `Cc1cc(C)cc(NC(=O)c2cccnc2SCc2ccnc(F)c2)c1`: the IC50 in the data set with HUVEC was 13 nM. This molecule showed an inhibition at 10 µM on CYP3A4 of 40%.

With `Cc1cc(C)cc(NC(=O)c2cccnc2SCc2ccnc(Cl)c2)c1`, the IC50 in the data set with HUVEC was found to be 12 nM. The same molecule came in with an inhibition at 10 µM at CYP3A4 of 60%. As to `Cc1cc(C)cc(NC(=O)c2cccnc2SCc2ccnc(C)c2)c1`, the IC50 in the data set on HUVEC came out at 68 nM. With `Cc1cc(C)cc(NC(=O)c2cccnc2SCc2ccnc(C#N)c2)c1`, the IC50 with HUVEC worked out at 3.5 nM. This molecule also gave an inhibition at 10 µM at CYP3A4 of 48%. On the same counts, the results for `Cc1cc(C)cc(NC(=O)c2cccnc2SCc2ccnc(N)c2)c1` are 5.8 nM and 21%. With `CNc1cc(CSc2ncccc2C(=O)Nc2cc(C)cc(C)c2)ccn1`, the half-maximal inhibitory concentration (IC50) with HUVEC amounted to 21 nM. In the case of `CC(=O)Nc1cc(CSc2ncccc2C(=O)Nc2cc(C)cc(C)c2)ccn1`, the half-inhibitory concentration (IC50) in the data set on HUVEC is under 0.91 nM. This molecule also returned an inhibition at 10 µM on CYP3A4 of 20%. In the case of `CC(=O)N(C)c1cc(CSc2ncccc2C(=O)Nc2cc(C)cc(C)c2)ccn1`, the concentration for half-maximal inhibition (IC50) with HUVEC was 65 nM. The same measure, in the same setting: with `Cc1cc(C)cc(NC(=O)c2cccnc2SCc2ccnc(N3CCOCC3)c2)c1` the figure was 84 nM. For `COc1cc(CSc2ncccc2C(=O)Nc2cc(C)cc(C)c2)ccn1`, the 50% inhibitory concentration (IC50) with HUVEC turned out to be 100 nM. Take `CSc1cc(CSc2ncccc2C(=O)Nc2cc(C)cc(C)c2)ccn1`: the half-maximal inhibitory concentration (IC50) with HUVEC was 100 nM. On CYP3A4, this molecule showed an inhibition at 10 µM of 69%.

Turning to `CNC(=O)c1cc(CSc2ncccc2C(=O)Nc2cc(C)cc(C)c2)ccn1`, the IC50 with HUVEC was found to be 18 nM.

`CCC(=O)Nc1cc(CSc2ncccc2C(=O)Nc2cc(C)cc(C)c2)ccn1`: the IC50 in the data set on HUVEC turned out to be 1.8 nM. Still for that read-out and setting: with `COC(=O)Nc1cc(CSc2ncccc2C(=O)Nc2cc(C)cc(C)c2)ccn1` the figure was 15 nM; with `Cc1cc(C)cc(NC(=O)c2cccnc2SCc2ccnc(NC(=O)CO)c2)c1`, 6.6 nM. For the molecule `CNC(=O)Nc1cc(CSc2ncccc2C(=O)Nc2cc(C)cc(C)c2)ccn1`, in the data set on HUVEC, the IC50 was 8.8 nM. The inhibition in vivo at 100 mg/kg in the data set on B16 came to 43%. Also, the inhibition at 10 µM at CYP3A4 was found to be 24%. Turning to `Cc1cc(C)cc(NC(=O)c2cccnc2SCc2ccnc(NC(=O)CN)c2)c1`, the IC50 in the data set on HUVEC amounted to 48 nM. On CYP3A4, this molecule had an inhibition at 10 µM of 10%.

In the case of `Cc1cc(C)cc(NC(=O)c2cccnc2SCc2ccnc(NC(=O)CNCCN(C)C)c2)c1`, in the data set on Rattus norvegicus [1], the inhibition in vivo at 10 mg/kg came to 70%. Further, the half-maximal inhibitory concentration (IC50) with HUVEC amounted to 5.9 nM. In addition, the inhibition in vivo at 3 mg/kg in the data set on Rattus norvegicus [2] was 55%. For the same molecule, the inhibition in vivo at 100 mg/kg in the data set on B16 amounted to 83%. 10 µM produced 14% inhibition on CYP3A4. As for `Cc1cc(C)cc(NC(=O)c2cccnc2SCc2ccnc(NC(=O)CNCCCO)c2)c1`, in the data set on HUVEC, the IC50 amounted to 18 nM. In the data set on B16, the inhibition in vivo at 100 mg/kg came to 77%. Further, the inhibition at 10 µM against CYP3A4 worked out at 23%.

`CC(=O)Nc1cc(CSc2ncccc2C(=O)Nc2ccc(OC(F)(F)F)cc2)ccn1`: in the data set on HUVEC, the concentration for half-maximal inhibition (IC50) came out at 3.9 nM. At CYP3A4, the inhibition at 10 µM was determined as 38%. On to `O=C(CO)Nc1cc(CSc2ncccc2C(=O)Nc2ccc(OC(F)(F)F)cc2)ccn1`, for which, in the data set with HUVEC, the IC50 is 7.4 nM. In addition, the inhibition in vivo at 100 mg/kg in the data set with B16 was 85%. For the same molecule, the inhibition at 10 µM at CYP3A4 turned out to be 17%. Regarding `CNC(=O)Nc1cc(CSc2ncccc2C(=O)Nc2ccc(OC(F)(F)F)cc2)ccn1`, the IC50 in the data set with HUVEC is 20 nM. The same measure, in the same setting: with `NCC(=O)Nc1cc(CSc2ncccc2C(=O)Nc2ccc(OC(F)(F)F)cc2)ccn1` the figure was 49 nM. As for `CN(C)CC(=O)Nc1cc(CSc2ncccc2C(=O)Nc2ccc(OC(F)(F)F)cc2)ccn1`, in the data set on HUVEC, the half-inhibitory concentration (IC50) was 35 nM. Also, at CYP3A4, at 10 µM the inhibition was 19%. Turning to `CN(C)CCNCC(=O)Nc1cc(CSc2ncccc2C(=O)Nc2ccc(OC(F)(F)F)cc2)ccn1`, the IC50 in the data set with HUVEC stood at 18 nM. Besides, the inhibition in vivo at 100 mg/kg in the data set on B16 stood at 79%. At 10 µM the inhibition against CYP3A4 was 29%. The like results for `O=C(CNCCCO)Nc1cc(CSc2ncccc2C(=O)Nc2ccc(OC(F)(F)F)cc2)ccn1` were, in that order, 26 nM, 79% and 33%. Regarding `C[C@H]1C[C@H]2[C@@H]3CCC4=CC(=O)C=C[C@]4(C)[C@@]3(F)[C@@H](O)C[C@]2(C)[C@@]1(O)C(=O)COP(=O)(O)O` [BETAMETHASONE PHOSPHORIC ACID], in the data set filed under Rattus norvegicus [3], the inhibition in vivo at 1 mg/kg turned out to be 96%. On to `Clc1ccc(Nc2nnc(Cc3ccncc3)c3ccccc23)cc1` [VATALANIB], for which, in the data set with Rattus norvegicus [1], the inhibition in vivo at 10 mg/kg was 23%.

The record behind these values is ChEMBL document CHEMBL1667827, “Pyridylmethylthio derivatives as VEGF inhibitors: part 2” (Bioorg Med Chem Lett, 2011).
